Paper PMC8317200 (Journal of medicinal chemistry, 2020)
Residues, ends and D or L forms follow the SMILES beside them. *: point of attachment. Adamantane1carbonyl = O=C(C12CC3CC(CC(C3)C1)C2)*; OtBu = CC(C)(C)O*; OAll = C=CCO*; OPr = CCCO*

T1: FGF14 (Homo sapiens, UniProt Q92915)
T1 sequence (Q92915 64-252 isoform Q92915-2): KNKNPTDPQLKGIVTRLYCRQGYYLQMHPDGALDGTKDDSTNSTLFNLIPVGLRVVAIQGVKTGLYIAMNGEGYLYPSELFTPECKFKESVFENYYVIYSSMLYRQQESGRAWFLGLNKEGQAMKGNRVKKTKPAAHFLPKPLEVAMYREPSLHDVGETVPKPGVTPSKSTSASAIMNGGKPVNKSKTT

B1: fibroblast growth factor 14 (FGF14), aa 64–252 (domain or fragment, human, UniProt Q92915-2 64-252, looked up)
chain: KNKNPTDPQLKGIVTRLYCRQGYYLQMHPDGALDGTKDDSTNSTLFNLIPVGLRVVAIQGVKTGLYIAMNGEGYLYPSELFTPECKFKESVFENYYVIYSSMLYRQQESGRAWFLGLNKEGQAMKGNRVKKTKPAAHFLPKPLEVAMYREPSLHDVGETVPKPGVTPSKSTSASAIMNGGKPVNKSKTT
B2: Nav1.6 C-terminal tail, aa 1767–1912 (domain or fragment, human, UniProt Q9UQD0-1 1767-1912, looked up)
chain: ENFSVATEESADPLSEDDFETFYEIWEKFDPDATQFIEYCKLADFADALEHPLRVPKPNTIELIAMDLPMVSGDRIHCLDILFAFTKRVLGDSGELDILRQQMEERFVASNPSKVSYEPITTTLRRKQEEVSAVVLQRAYRGHLAR

Legend:
Nav1.6 C-terminal tail = Nav1.6 C-terminal tail (Homo sapiens, UniProt Q9UQD0); experiment: Surface plasmon resonance; format: binding; details: for koff: read-out: koff Nav1.6 C-terminal tail; for kon: read-out: kon Nav1.6 C-terminal tail
Nav1.1 channels = Nav1.1 channels (Homo sapiens, UniProt P35498); experiment: Whole-cell patch-clamp electrophysiology in HEK-Nav1.1 cells; format: cell-based
Nav1.2 channels = Nav1.2 channels (Homo sapiens, UniProt Q99250); experiment: Whole-cell patch-clamp electrophysiology in HEK-Nav1.2 cells; format: cell-based
Chain of Nav1.2 channels (Q99250 whole entry): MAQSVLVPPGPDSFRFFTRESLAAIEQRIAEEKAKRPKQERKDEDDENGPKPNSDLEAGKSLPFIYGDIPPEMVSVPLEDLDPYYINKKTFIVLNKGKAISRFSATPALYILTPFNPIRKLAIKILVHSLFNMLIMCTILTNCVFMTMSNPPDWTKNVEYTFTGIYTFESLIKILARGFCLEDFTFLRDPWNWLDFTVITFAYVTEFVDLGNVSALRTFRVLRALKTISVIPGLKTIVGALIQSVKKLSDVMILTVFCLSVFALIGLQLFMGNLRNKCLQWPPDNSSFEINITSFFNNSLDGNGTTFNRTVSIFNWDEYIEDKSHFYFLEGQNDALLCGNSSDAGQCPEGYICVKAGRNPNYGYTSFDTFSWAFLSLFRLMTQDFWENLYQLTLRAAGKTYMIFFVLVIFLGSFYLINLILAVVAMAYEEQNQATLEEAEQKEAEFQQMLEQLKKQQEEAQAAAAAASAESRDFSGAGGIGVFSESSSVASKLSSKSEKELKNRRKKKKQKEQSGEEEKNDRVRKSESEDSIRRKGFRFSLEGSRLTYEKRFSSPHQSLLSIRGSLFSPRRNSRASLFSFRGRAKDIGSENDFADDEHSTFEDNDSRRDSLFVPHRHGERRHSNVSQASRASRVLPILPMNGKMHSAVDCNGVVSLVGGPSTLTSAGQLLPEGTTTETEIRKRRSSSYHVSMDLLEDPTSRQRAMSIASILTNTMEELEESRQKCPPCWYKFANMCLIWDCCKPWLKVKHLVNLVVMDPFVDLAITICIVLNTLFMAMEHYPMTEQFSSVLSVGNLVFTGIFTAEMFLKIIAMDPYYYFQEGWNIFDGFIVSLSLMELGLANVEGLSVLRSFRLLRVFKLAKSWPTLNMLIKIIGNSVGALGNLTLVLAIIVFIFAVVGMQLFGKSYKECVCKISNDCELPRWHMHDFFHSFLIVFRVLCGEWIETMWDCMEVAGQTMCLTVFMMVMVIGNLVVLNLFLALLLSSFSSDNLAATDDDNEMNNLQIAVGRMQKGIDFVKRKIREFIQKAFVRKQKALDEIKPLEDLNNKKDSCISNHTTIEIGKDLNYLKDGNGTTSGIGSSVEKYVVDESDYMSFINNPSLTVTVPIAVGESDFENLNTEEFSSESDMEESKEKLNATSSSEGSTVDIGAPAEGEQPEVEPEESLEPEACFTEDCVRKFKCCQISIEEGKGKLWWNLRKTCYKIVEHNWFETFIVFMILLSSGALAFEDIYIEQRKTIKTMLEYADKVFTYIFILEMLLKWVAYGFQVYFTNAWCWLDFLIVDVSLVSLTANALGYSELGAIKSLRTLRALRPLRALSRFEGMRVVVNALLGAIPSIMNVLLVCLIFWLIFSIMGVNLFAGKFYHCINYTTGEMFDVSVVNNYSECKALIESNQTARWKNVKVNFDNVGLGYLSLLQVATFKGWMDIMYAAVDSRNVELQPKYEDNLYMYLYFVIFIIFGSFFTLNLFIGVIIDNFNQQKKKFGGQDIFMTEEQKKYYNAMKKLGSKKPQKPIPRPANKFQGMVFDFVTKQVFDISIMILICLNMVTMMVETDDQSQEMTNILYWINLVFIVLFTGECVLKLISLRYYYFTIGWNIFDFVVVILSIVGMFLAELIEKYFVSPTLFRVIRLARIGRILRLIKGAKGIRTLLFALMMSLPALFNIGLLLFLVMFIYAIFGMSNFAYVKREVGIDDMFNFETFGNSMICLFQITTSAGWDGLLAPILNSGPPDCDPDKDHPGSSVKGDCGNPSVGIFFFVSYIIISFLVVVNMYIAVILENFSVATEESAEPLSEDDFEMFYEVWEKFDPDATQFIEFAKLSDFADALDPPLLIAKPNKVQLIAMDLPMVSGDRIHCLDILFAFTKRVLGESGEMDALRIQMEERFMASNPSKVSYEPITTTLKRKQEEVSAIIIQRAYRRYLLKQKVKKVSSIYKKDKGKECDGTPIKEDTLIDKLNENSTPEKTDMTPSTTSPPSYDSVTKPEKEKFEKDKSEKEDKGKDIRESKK

FGF14 = molecular target: T1, FGF14; experiment: Surface plasmon resonance; format: binding; details: for koff: read-out: koff FGF14; for kon: read-out: kon FGF14
[1] = molecular target: human Nav1.6 (HEK-Nav1.6) channels (Homo sapiens, UniProt Q9UQD0); format: cell-based; details: 30 μM; absence of FGF14
Chain of human Nav1.6 (HEK-Nav1.6) channels (Q9UQD0 whole entry): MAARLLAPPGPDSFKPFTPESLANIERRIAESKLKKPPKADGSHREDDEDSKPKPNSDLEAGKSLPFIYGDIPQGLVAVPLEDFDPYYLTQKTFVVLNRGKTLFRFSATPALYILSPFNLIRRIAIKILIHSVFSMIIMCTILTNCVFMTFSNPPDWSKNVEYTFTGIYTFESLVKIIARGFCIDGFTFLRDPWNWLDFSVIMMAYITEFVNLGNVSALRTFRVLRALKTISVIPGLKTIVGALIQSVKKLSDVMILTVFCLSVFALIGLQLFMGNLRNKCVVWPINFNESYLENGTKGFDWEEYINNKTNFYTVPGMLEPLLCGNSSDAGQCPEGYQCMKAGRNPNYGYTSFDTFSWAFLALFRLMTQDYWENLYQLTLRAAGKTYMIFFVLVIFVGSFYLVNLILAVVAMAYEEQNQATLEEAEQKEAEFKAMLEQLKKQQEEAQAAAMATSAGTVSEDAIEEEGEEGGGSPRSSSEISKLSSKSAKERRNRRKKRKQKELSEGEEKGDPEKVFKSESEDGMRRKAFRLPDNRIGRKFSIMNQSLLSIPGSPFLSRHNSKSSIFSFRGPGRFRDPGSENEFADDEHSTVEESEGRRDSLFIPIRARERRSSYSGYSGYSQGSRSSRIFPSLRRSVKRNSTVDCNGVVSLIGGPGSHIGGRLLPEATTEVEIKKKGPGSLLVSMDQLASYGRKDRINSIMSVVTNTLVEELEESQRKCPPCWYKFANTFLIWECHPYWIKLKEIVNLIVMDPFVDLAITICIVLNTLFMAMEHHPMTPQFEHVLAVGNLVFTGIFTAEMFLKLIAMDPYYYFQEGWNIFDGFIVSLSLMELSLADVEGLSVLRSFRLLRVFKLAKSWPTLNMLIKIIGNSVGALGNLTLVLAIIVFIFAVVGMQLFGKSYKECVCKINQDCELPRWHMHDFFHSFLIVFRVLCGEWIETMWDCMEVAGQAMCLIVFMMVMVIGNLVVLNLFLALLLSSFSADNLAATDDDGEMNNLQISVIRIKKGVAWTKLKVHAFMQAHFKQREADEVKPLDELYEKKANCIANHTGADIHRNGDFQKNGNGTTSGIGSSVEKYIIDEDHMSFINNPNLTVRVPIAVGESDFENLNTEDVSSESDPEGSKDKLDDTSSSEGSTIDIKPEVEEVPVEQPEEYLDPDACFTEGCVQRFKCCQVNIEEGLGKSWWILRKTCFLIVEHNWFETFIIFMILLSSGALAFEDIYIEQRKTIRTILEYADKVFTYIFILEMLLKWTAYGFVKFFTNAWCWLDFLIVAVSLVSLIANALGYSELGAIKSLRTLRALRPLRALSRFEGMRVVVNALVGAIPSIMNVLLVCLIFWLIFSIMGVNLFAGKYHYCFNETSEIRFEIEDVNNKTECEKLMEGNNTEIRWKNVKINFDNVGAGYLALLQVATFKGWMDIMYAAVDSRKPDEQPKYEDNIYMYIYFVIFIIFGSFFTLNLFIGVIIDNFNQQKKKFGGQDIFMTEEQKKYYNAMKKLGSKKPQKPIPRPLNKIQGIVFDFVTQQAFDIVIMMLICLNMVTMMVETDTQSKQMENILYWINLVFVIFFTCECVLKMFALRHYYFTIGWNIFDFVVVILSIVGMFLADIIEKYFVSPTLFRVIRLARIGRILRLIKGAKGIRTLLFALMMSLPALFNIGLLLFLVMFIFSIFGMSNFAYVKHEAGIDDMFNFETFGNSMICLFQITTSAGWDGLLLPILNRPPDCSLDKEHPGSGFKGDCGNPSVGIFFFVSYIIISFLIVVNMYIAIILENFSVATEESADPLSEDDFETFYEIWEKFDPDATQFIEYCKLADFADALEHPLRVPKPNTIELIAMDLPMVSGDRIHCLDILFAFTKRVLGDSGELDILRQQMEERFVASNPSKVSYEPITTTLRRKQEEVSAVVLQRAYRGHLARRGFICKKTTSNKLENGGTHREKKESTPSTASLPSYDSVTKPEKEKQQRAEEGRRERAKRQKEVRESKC
Procedure, shortened: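 HEK293 cells stably expressing human Nav1.6 were kept under 500 μg/mL G418 with no FGF14 transfection. They were washed and re-plated at very low density onto glass coverslips, and the test compound was applied at 30 μM. Whole-cell patch clamp used extracellular solution (mM): 140 NaCl, 3 KCl, 1 MgCl2, 1 CaCl2, 10 HEPES, 10 glucose.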

[2] = molecular target: B2; experiment: SPR
FGF14:Nav1.6 = FGF14:Nav1.6 (Homo sapiens, UniProt Q92915+Q9UQD0); experiment: SPR of FGF14 binding to Nav1.6 C-terminal tail, alone or in complex with 21a; details: FGF14 alone
Procedure, shortened: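 Recombinant human Nav1.6 C-terminal tail (aa 1763–1976, His-tagged, E. coli-expressed, purified by column chromatography) amine-coupled to a CM5 chip (934 RU). FGF14 at 15.6–1500 nM, complexed with 2.1% DMSO alone, was flowed over the chip at 25 °C and 50 μL/min. Injection 120 s, dissociation 150 s, then regeneration (600 mM NaCl, 5% DMSO). kon and koff came from a Langmuir 1:1 fit.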

[3] = molecular target: B1; experiment: SPR

| Molecule | Binding to Nav1.6 C-terminal tail by SPR (in words) (Nav1.6 C-terminal tail) | koff (Nav1.6 C-terminal tail) [s⁻¹] | kon (Nav1.6 C-terminal tail) [M⁻¹ s⁻¹] | koff (FGF14) [s⁻¹] | kon (FGF14) [M⁻¹ s⁻¹] | also measured |
| --- | --- | --- | --- | --- | --- | --- |
| COC(=O)[C@@H](NC(=O)[C@H](CCC(=O)OC(C)(C)C)NC(=O)[C@H](CC(C)C)NC(=O)[C@@H]1CCCN1C(=O)C12CC3CC(CC(C3)C1)C2)C(C)C [Compound 21a, tert-Butyl (S)-4-((S)-2-((S)-1-((3S,5S,7S)-adamantane-1-carbonyl)pyrrolidine-2-carboxamido)-4-methylpentanamido)-5-(((S)-1-methoxy-3-methyl-1-oxobutan-2-yl)amino)-5-oxopentanoate] (Adamantane1carbonyl-PLE(OtBu)V-OMe) | appreciable binding | 0.00357 | 62300 | 0.00933 | 4660 | Changes in the kinetic properties of Nav1.1 channels (Nav1.1 channels): no changes; Changes in the kinetic properties of Nav1.2 channels (Nav1.2 channels): no changes |
| C=CCOC(=O)[C@@H](NC(=O)[C@H](CCC(=O)OC(C)(C)C)NC(=O)[C@H](CC(C)C)NC(=O)[C@@H]1CCCN1C(=O)C12CC3CC(CC(C3)C1)C2)C(C)C [Compound 23a, tert-Butyl (S)-4-((S)-2-((S)-1-((3S,5S,7S)-adamantane-1-carbonyl)pyrrolidine-2-carboxamido)-4-methylpentanamido)-5-(((S)-1-(allyloxy)-3-methyl-1-oxobutan-2-yl)amino)-5-oxopentanoate] (Adamantane1carbonyl-PLE(OtBu)V-OAll) | – | – | – | 0.00932 | 17900 | Effect on Nav1.6-mediated currents [1]: unaffected |
| CCOC(=O)[C@@H](NC(=O)[C@H](CCC(=O)OC(C)(C)C)NC(=O)[C@H](CC(C)C)NC(=O)[C@@H]1CCCN1C(=O)C12CC3CC(CC(C3)C1)C2)C(C)C [Compound 23f, tert-Butyl (4S)-4-((2S)-2-((2S)-1-((1R,3R)-adamantane-1-carbonyl)pyrrolidine-2-carboxamido)-4-methylpentanamido)-5-(((S)-1-ethoxy-3-methyl-1-oxobutan-2-yl)amino)-5-oxopentanoate] (Adamantane1carbonyl-PLE(OtBu)V-OEt) | appreciable binding | 0.0122 | 2640 | 0.0205 | 217 | – |
| CCCOC(=O)[C@@H](NC(=O)[C@H](CCC(=O)OC(C)(C)C)NC(=O)[C@H](CC(C)C)NC(=O)[C@@H]1CCCN1C(=O)C12CC3CC(CC(C3)C1)C2)C(C)C [Compound 23g, tert-Butyl (4S)-4-((2S)-2-((2S)-1-((1R,3R)-adamantane-1-carbonyl)pyrrolidine-2-carboxamido)-4-methylpentanamido)-5-(((S)-3-methyl-1-oxo-1-propoxybutan-2-yl)amino)-5-oxopentanoate] (Adamantane1carbonyl-PLE(OtBu)V-OPr) | appreciable binding | 0.0492 | 340 | 0.0204 | 289 | – |
| B1 | – | – | – | – | – | KD with 10 μM 21a [2]: 1420 ± 135 nM |
| FGF14: purified recombinant human fibroblast growth factor 14 protein flown over Nav1.6 C-terminal tail in SPR (protein, left off: His6, N-terminal, state not stated) KNKNPTDPQLKGIVTRLYCRQGYYLQMHPDGALDGTKDDSTNSTLFNLIPVGLRVVAIQGVKTGLYIAMNGEGYLYPSELFTPECKFKESVFENYYVIYSSMLYRQQESGRAWFLGLNKEGQAMKGNRVKKTKPAAHFLPKPLEVAMYREPSLHDVGETVPKPGVTPSKSTSASAIMNGGKPVNKSKTT | – | – | – | – | – | koff of FGF14 binding to Nav1.6 C-terminal tail (FGF14:Nav1.6): 0.00171 ± 1.02e-05 s⁻¹; kon of FGF14 binding to Nav1.6 C-terminal tail (FGF14:Nav1.6): 21800 ± 160 M⁻¹ s⁻¹ |
| B2 | – | – | – | – | – | Kd [3]: 228 ± 57.5 nM; koff [3]: 0.00171 s⁻¹; kon [3]: 21800 M⁻¹ s⁻¹ |
